Test results: ChEMBL document CHEMBL1138555, “N-acylated and N,N'-diacylated imidazolidine-2-thione derivatives and N,N'-diacylated tetrahydropyrimidine-2(1H)-thione analogues: synthesis and antiproliferative activity” (Eur J Med Chem, 2009)
Activity calls are given as the source filed them. The rule behind the calls is not given here.

Columns and labels:
[1] = tested on: Human immunodeficiency virus 1; assay: Antiviral activity against HIV1 in human MT4 cells assessed as prevention of virus-induced cytopathogenicity; assay type: functional, organism-based
How it was run: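 MT-4 cells, 1 × 10⁴ per well, with serial compound dilutions from a 100 mM DMSO stock. Infected with HIV-1 at 100 CCID50. Four-day incubation at 37 °C, then viable cells measured by MTT. Read-out is inhibition of virus-induced cytopathogenicity, assessed at non-cytotoxic concentrations.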

NCI-H23 = assay: Growth inhibition of human NCI-H23 cells after 48 hrs by sulforhodamine B assay; assay type: functional; conditions: NCI-H23, 48 h
How it was run: (§1)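 NCI screen panel. Five 10-fold concentrations from 10^-4 to 10^-8 M. Exposure for the last 48 h of a 72 h incubation. Growth estimated by sulforhodamine B protein assay. GI50 is the concentration giving 50% growth inhibition. Where that level was not reached or was exceeded, the value is given as above or below the highest or lowest concentration tested.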

UACC-62 = assay: Growth inhibition of human UACC62 cells after 48 hrs by sulforhodamine B assay; assay type: functional; conditions: UACC-62, 48 h
How it was run: (§2)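 NCI in vitro panel screen. Compounds tested at five 10-fold dilutions, 10^-4 to 10^-8 M. Cells in 96-well plates were exposed for the last 48 h of a 72 h incubation. Viability/growth was read by sulforhodamine B protein assay. GI50 is the concentration giving 50% growth inhibition. Values beyond the tested range are reported as greater or less than the maximum or minimum concentration.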

NCI-H460 = assay: Growth inhibition of human NCI-H460 cells after 48 hrs by sulforhodamine B assay; assay type: functional; conditions: NCI-H460, 48 h; how it was run: as §1
M14 = assay: Growth inhibition of human M14 cells after 48 hrs by sulforhodamine B assay; assay type: functional; conditions: M14, 48 h; how it was run: as §1
SNB-19 = assay: Growth inhibition of human SNB19 cells after 48 hrs by sulforhodamine B assay; assay type: functional; conditions: SNB-19, 48 h; how it was run: as §2
Malme-3M = assay: Growth inhibition of human MALME-3M cells after 48 hrs by sulforhodamine B assay; assay type: functional; how it was run: as §1
BT-549 = assay: Growth inhibition of human BT549 cells after 48 hrs by sulforhodamine B assay; assay type: functional; conditions: BT-549, 48 h; how it was run: as §1
HT-29 = assay: Growth inhibition of human HT-29 cells after 48 hrs by sulforhodamine B assay; assay type: functional; conditions: HT-29, 48 h; how it was run: as §1
SK-OV-3 = assay: Growth inhibition of human SKOV3 cells after 48 hrs by sulforhodamine B assay; assay type: functional; conditions: SK-OV-3, 48 h; how it was run: as §1
HOP-62 = assay: Growth inhibition of human HOP62 cells after 48 hrs by sulforhodamine B assay; assay type: functional; conditions: HOP-62, 48 h; how it was run: as §1
LOX IMVI = assay: Growth inhibition of human LOXIMVI cells after 48 hrs by sulforhodamine B assay; assay type: functional; how it was run: as §1
786-0 = assay: Growth inhibition of human 786-0 cells after 48 hrs by sulforhodamine B assay; assay type: functional; conditions: 786-0, 48 h; how it was run: as §1
MCF7 = assay: Growth inhibition of human MCF7 cells after 48 hrs by sulforhodamine B assay; assay type: functional; conditions: MCF7, 48 h; how it was run: as §1
NCI-H322M = assay: Growth inhibition of human NCI-H322M cells after 48 hrs by sulforhodamine B assay; assay type: functional; how it was run: as §1
EKVX = assay: Growth inhibition of human EKVX cells after 48 hrs by sulforhodamine B assay; assay type: functional; how it was run: as §1
[2] = Growth inhibition of human […] cells after 48 hrs by sulforhodamine B assay; assay type: functional; how it was run: as §1
HOP-92 = assay: Growth inhibition of human HOP92 cells after 48 hrs by sulforhodamine B assay; assay type: functional; conditions: HOP-92, 48 h; how it was run: as §1
SF-268 = assay: Growth inhibition of human SF268 cells after 48 hrs by sulforhodamine B assay; assay type: functional; conditions: SF-268, 48 h; how it was run: as §1
NCI-H522 = assay: Growth inhibition of human NCI-H522 cells after 48 hrs by sulforhodamine B assay; assay type: functional; conditions: NCI-H522, 48 h; how it was run: as §1
TK-10 = assay: Growth inhibition of human TK10 cells after 48 hrs by sulforhodamine B assay; assay type: functional; conditions: TK-10, 48 h; how it was run: as §2
MDA-MB-231 = assay: Growth inhibition of human MDA-MB-231 cells after 48 hrs by sulforhodamine B assay; assay type: functional; conditions: MDA-MB-231, 48 h; how it was run: as §1
IGROV-1 = assay: Growth inhibition of human IGROV1 cells after 48 hrs by sulforhodamine B assay; assay type: functional; conditions: IGROV-1, 48 h; how it was run: as §1
HL-60(TB) = assay: Growth inhibition of human HL-60(TB) cells after 48 hrs by sulforhodamine B assay; assay type: functional; conditions: HL-60, 48 h
How it was run: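 NCI 60-cell-line screen protocol: cells exposed to compound at five 10-fold dilutions from 10^-4 to 10^-8 M for the last 48 h of a 72 h incubation. Sulforhodamine B protein assay estimated viability/growth. GI50 (50% growth inhibition) derived; where not reached or exceeded, reported as greater or less than the highest or lowest concentration tested.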

OVCAR-4 = assay: Growth inhibition of human OVCAR4 cells after 48 hrs by sulforhodamine B assay; assay type: functional; conditions: OVCAR-4, 48 h; how it was run: as §1
SK-MEL-2 = assay: Growth inhibition of human SK-MEL-2 cells after 48 hrs by sulforhodamine B assay; assay type: functional; conditions: SK-MEL-2, 48 h; how it was run: as §1
CAKI-1 = assay: Growth inhibition of human Caki1 cells after 48 hrs by sulforhodamine B assay; assay type: functional; conditions: CAKI-1, 48 h; how it was run: as §1
A549 = assay: Growth inhibition of human A549 cells after 48 hrs by sulforhodamine B assay; assay type: functional; conditions: A549, 48 h; how it was run: as §1
HCT-116 = assay: Growth inhibition of human HCT116 cells after 48 hrs by sulforhodamine B assay; assay type: functional; conditions: HCT-116, 48 h; how it was run: as §1
MDA-MB-435 = assay: Growth inhibition of human MDA-MB-435 cells after 48 hrs by sulforhodamine B assay; assay type: functional; conditions: MDA-MB-435, 48 h; how it was run: as §1
SW-620 = assay: Growth inhibition of human SW620 cells after 48 hrs by sulforhodamine B assay; assay type: functional; conditions: SW-620, 48 h; how it was run: as §2
SK-MEL-28 = assay: Growth inhibition of human SK-MEL-28 cells after 48 hrs by sulforhodamine B assay; assay type: functional; conditions: SK-MEL-28, 48 h; how it was run: as §1
SN12C = assay: Growth inhibition of human SN12C cells after 48 hrs by sulforhodamine B assay; assay type: functional; how it was run: as §2
ACHN = assay: Growth inhibition of human ACHN cells after 48 hrs by sulforhodamine B assay; assay type: functional; how it was run: as §1
T47D = assay: Growth inhibition of human T47D cells after 48 hrs by sulforhodamine B assay; assay type: functional; how it was run: as §2
U-251 = assay: Growth inhibition of human U251 cells after 48 hrs by sulforhodamine B assay; assay type: functional; conditions: U-251, 48 h; how it was run: as §2
UO-31 = assay: Growth inhibition of human UO31 cells after 48 hrs by sulforhodamine B assay; assay type: functional; conditions: UO-31, 48 h; how it was run: as §2
RXF 393 = assay: Growth inhibition of human RXF393 cells after 48 hrs by sulforhodamine B assay; assay type: functional; conditions: RXF 393, 48 h; how it was run: as §1
DU-145 = assay: Growth inhibition of human DU145 cells after 48 hrs by sulforhodamine B assay; assay type: functional; conditions: DU-145, 48 h; how it was run: as §1
HCT-15 = assay: Growth inhibition of human HCT15 cells after 48 hrs by sulforhodamine B assay; assay type: functional; conditions: HCT-15, 48 h; how it was run: as §1
K562 = assay: Growth inhibition of human K562 cells after 48 hrs by sulforhodamine B assay; assay type: functional; conditions: K562, 48 h; how it was run: as §1
MOLT-4 = assay: Growth inhibition of human MOLT4 cells after 48 hrs by sulforhodamine B assay; assay type: functional; conditions: MOLT-4, 48 h; how it was run: as §1
SR = assay: Growth inhibition of human SR cells after 48 hrs by sulforhodamine B assay; assay type: functional; how it was run: as §2
KM12 = assay: Growth inhibition of human KM12 cells after 48 hrs by sulforhodamine B assay; assay type: functional; conditions: KM12, 48 h; how it was run: as §1
OVCAR-3 = assay: Growth inhibition of human OVCAR-3 cells after 48 hrs by sulforhodamine B assay; assay type: functional; conditions: OVCAR-3, 48 h; how it was run: as §1
UACC-257 = assay: Growth inhibition of human UACC257 cells after 48 hrs by sulforhodamine B assay; assay type: functional; conditions: UACC-257, 48 h; how it was run: as §2
SK-MEL-5 = assay: Growth inhibition of human SK-MEL-5 cells after 48 hrs by sulforhodamine B assay; assay type: functional; conditions: SK-MEL-5, 48 h; how it was run: as §1
MT4 = assay: Antiproliferative activity against human MT4 cells assessed as reduction of growth by MTT assay; assay type: functional, cell-based
How it was run: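 MT-4 lymphoblastoid T cells (ATCC) in RPMI 1640 with 10% FCS, penicillin/streptomycin, checked for mycoplasma. 1 × 10⁴ mock-infected cells per well with serial dilutions from a 100 mM DMSO stock. Incubated 4 days at 37 °C, viable cells counted by MTT. IC50 versus untreated controls by linear regression. Mean of three separate experiments.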

NCI/ADR-RES = assay: Growth inhibition of human NCI/ADR-RES cells after 48 hrs by sulforhodamine B assay; assay type: functional; how it was run: as §1
OVCAR-8 = assay: Growth inhibition of human OVCAR8 cells after 48 hrs by sulforhodamine B assay; assay type: functional; conditions: OVCAR-8, 48 h; how it was run: as §1
COLO 205 = assay: Growth inhibition of human COLO205 cells after 48 hrs by sulforhodamine B assay; assay type: functional; conditions: COLO 205, 48 h; how it was run: as §1
SF-295 = assay: Growth inhibition of human SF295 cells after 48 hrs by sulforhodamine B assay; assay type: functional; conditions: SF-295, 48 h; how it was run: as §1
PC-3 = assay: Growth inhibition of human PC3 cells after 48 hrs by sulforhodamine B assay; assay type: functional; conditions: PC-3, 48 h; how it was run: as §1

N#C/C(=C\N1CCNC1=S)C(=O)Nc1ccc(Cl)cc1
Activity [1]: inactive

N#C/C(=C\N1CCN(C(=O)c2ccco2)C1=S)C(N)=O
GI50 (NCI-H23): 21.4 µM | GI50 (UACC-62): 14 µM | GI50 (NCI-H460): 4 µM | GI50 (M14): 16.5 µM | GI50 (SNB-19): 36.4 µM | GI50 (Malme-3M): 12.5 µM | GI50 (BT-549): 22.5 µM | GI50 (HT-29): 24.1 µM | GI50 (SK-OV-3): 42.6 µM | GI50 (HOP-62): 25.6 µM | GI50 (LOX IMVI): 2.5 µM | GI50 (786-0): 18 µM | GI50 (MCF7): 1.7 µM | GI50 (NCI-H322M): 17.6 µM | GI50 (EKVX): 0.3 µM | GI50 [2]: 12.4 µM | GI50 (HOP-92): 25.5 µM | GI50 (SF-268): 11.7 µM | GI50 (NCI-H522): 18.7 µM | GI50 (TK-10): 12.1 µM | GI50 (MDA-MB-231): 13.1 µM | GI50 (IGROV-1): 24 µM | GI50 (HL-60(TB)): 22 µM | GI50 (OVCAR-4): 18.5 µM | GI50 (SK-MEL-2): 24.4 µM | GI50 (CAKI-1): 11.8 µM | GI50 (A549): 34.5 µM | GI50 (HCT-116): 21.2 µM | GI50 (MDA-MB-435): 14.6 µM | GI50 (SW-620): 22.1 µM | GI50 (SK-MEL-28): 15.8 µM | GI50 (SN12C): 12 µM | GI50 (ACHN): 11 µM | GI50 (T47D): 9.3 µM | GI50 (U-251): 11.5 µM | GI50 (UO-31): 23.5 µM | GI50 (RXF 393): 19.2 µM | GI50 (DU-145): 29.8 µM | GI50 (HCT-15): 3.8 µM | GI50 (K562): 9.1 µM | GI50 (MOLT-4): 39.8 µM | GI50 (SR): 3 µM | GI50 (KM12): 7.5 µM | GI50 (OVCAR-3): 19 µM | GI50 (UACC-257): 23.3 µM | GI50 (SK-MEL-5): 16.5 µM | IC50 (MT4): 4 µM | GI50 (NCI/ADR-RES): 25.4 µM | GI50 (OVCAR-8): 43.6 µM | GI50 (COLO 205): 24.9 µM | GI50 (SF-295): 32.1 µM | GI50 (PC-3): 35.6 µM
